Reference: ChEMBL document CHEMBL1151181, “New sesterterpenes from the Antarctic sponge Suberites sp” (2004)

Key:
Type in all cases: functional
Candida albicans = experiment: Antimicrobial activity against Candida albicans at 25 ug by paper-disk method; conditions: read-out: IZ
Outline: (§1)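 Paper-disk diffusion assay with 25 µg of compound per disk; activity read as diameter of the growth-inhibition zone in mm. The Streptococcus strain is given only as Streptococcus sp.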

Staphylococcus aureus = experiment: Antimicrobial activity against Staphylococcus aureus at 25 ug by paper-disk method; conditions: read-out: IZ; outline: as §1
Escherichia coli = experiment: Antimicrobial activity against Escherichia coli at 25 ug by paper-disk method; conditions: read-out: IZ; outline: as §1
Bacillus subtilis = experiment: Antimicrobial activity against Bacillus subtilis at 25 ug by paper-disk method; conditions: read-out: IZ; outline: as §1
Streptococcus = experiment: Antimicrobial activity against Streptococcus at 25 ug by paper-disk method; conditions: read-out: IZ; outline: as §1
K562 = experiment: Cytotoxicity against human K562 cells by MTT method; conditions: read-out: LC50 (the source's name)
Outline: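 Human leukemia K562 cell line, MTT read-out; value expressed as LC50 in µg/mL.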

SMILES	zone of inhibition at 25 µg/disc (Candida albicans)	zone of inhibition at 25 µg/disc (Staphylococcus aureus)	zone of inhibition at 25 µg/disc (Escherichia coli)	zone of inhibition at 25 µg/disc (Bacillus subtilis)	zone of inhibition at 25 µg/disc (Streptococcus)	CC50 (K562)
CC(=O)O[C@@H]1C=C(C)C(=O)C[C@H]1[C@@]1(O)CC[C@@H]2[C@@](C)(C[C@@H](OC(C)=O)[C@H]3C(C)(C)CCC[C@]23C)C1	< 3 mm	< 3 mm	< 3 mm	< 3 mm	< 3 mm	–
CC(=O)O[C@@H]1C[C@@]2(C)CC(c3ccc(C)c(O)c3)=CC[C@H]2[C@@]2(C)CCCC(C)(C)[C@H]12 [SUBERIPHENOL]	< 3 mm	< 3 mm	< 3 mm	< 3 mm	< 3 mm	> 100 µg/mL
CC(=O)O[C@@H]1C[C@@]2(C)CC([C@@H]3CC(=O)C(C)=C[C@H]3O)=CC[C@H]2[C@@]2(C)CCCC(C)(C)[C@H]12 [SUBERITENONE C]	< 3 mm	< 3 mm	< 3 mm	< 3 mm	< 3 mm	> 100 µg/mL
